Experimental data reported in ChEMBL document CHEMBL1149300, “Novel retinoic acid metabolism blocking agents endowed with multiple biological activities are efficient growth inhibitors of human breast and prostate cancer cells in vitro and a human breast tumor xenograft in nude mice” (J Med Chem, 2004).
The source made the active and inactive calls. The calls are words filed in the database; no cut-off is given here.

Legend:
MCF7 [1] = assay: Antiproliferative effect against human MCF7 cells; format: functional, cell-based
How it was run: (§1)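 MCF-7 (IMEM, 5% FBS) or T47D (RPMI 1640, 10% FBS) cells, 1 × 10^4 per well, adhered ~18 h, then exposed to 0.0001-10 µM drug (ethanol) for 6 days with media and drug renewed on day 4. MTT for 2 h, formazan dissolved in DMSO, A540. Triplicate wells, 2-3 experiments; IC50 by nonlinear regression.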

Mesocricetus auratus = species: Mesocricetus auratus; assay: Inhibition of ATRA hydroxylase in Syrian golden hamster liver microsome assessed ATRA metabolism using [11.12-3H]-ATRA; format: microsomes
How it was run: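 Microsomes from male Syrian golden hamster liver, or from T47D cells pretreated with 1 µM ATRA. Incubation in 0.1 M phosphate buffer pH 7.4 with NADPH, MgCl2 and BSA, inhibitor in DMSO; 3 min preincubation at 37 °C, then [11,12-3H]-ATRA for 30 min at 37 °C under oxygen. Ethyl acetate extraction, reverse-phase HPLC with radiometric detection; percent polar metabolites; IC50 from dose-response curves.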

MCF7 [2] = assay: Growth inhibition of human MCF7 cells after 6 days by MTT assay; format: functional, cell-based; settings: MCF7, 144 h; how it was run: as §1
T47D = assay: Growth inhibition of human T47D cells after 6 days by MTT assay; format: functional, cell-based; settings: 144 h; how it was run: as §1
MDA-MB-231 = assay: Growth inhibition of human MDA-MB-231 cells up to 10 uM after 6 days by MTT assay; format: functional, cell-based
LNCaP = assay: Growth inhibition of human LNCaP cells after 6 days by MTT assay; format: functional, cell-based; settings: 144 h
How it was run: (§2)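 LNCaP cells (1 × 10^4) on poly-L-lysine-coated wells, attached 36 h; PC-3 cells (1 × 10^4), uncoated, attached 24 h; both in RPMI 1640. Treated with a concentration range of drug for 6 days, medium changed every 3 days. MTT read-out at 540 nm; IC50 by nonlinear regression from at least two experiments.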

PC-3 = assay: Growth inhibition of human PC3 cells after 6 days by MTT assay; format: functional, cell-based; settings: PC-3, 144 h; how it was run: as §2
[3] = Displacement of [11,12-3H]ARTA from RARgamma; parameters: species or system Homo sapiens
How it was run: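 Recombinant S-Tag RARα, RARβ or RARγ fusion protein extracts (10-30 µg/mL total protein) in HEPES pH 7.9 binding buffer. Incubated with 1 nM [3H]all-trans-RA and 0-500 nM test compound for 3 h at 27 °C. Nonspecific binding measured with a 200-fold excess of unlabeled RA; IC50 from dose-response curves, at least two experiments.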

MCF7 [4] = assay: Reduction of tumor growth in MCF7 cells xenografted ovariectomized mouse at 0.033 mmol/kg, sc for 6 weeks relative to control; format: functional; settings: Homo sapiens
How it was run: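 Female ovariectomized nude mice received estrogen pellets. MCF-7 cells (2 × 10^6 in Matrigel) were injected sc into both flanks and grown 4-5 weeks to 200-300 mm3. Groups of n = 5 were dosed sc once daily, 6 days/week for 6 weeks, vehicle 0.3% HPC, 200 µL. Tumors were measured weekly by caliper, volume = (4/3)πr1²r2, and change was compared with vehicle controls.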

CC1=C(/C=C/C(C)=C/C=C/C(C)=C/C(=O)O)C(C)(C)CCC1 [TRETINOIN]
IC50 (MCF7 [1]): 584 nM
Km (Mesocricetus auratus): 0.16 µM
IC50 (MCF7 [2]): 580 nM
IC50 (T47D): 6 nM
Activity (MDA-MB-231): inactive
IC50 (LNCaP): 10000 nM
IC50 (PC-3): 2000 nM
IC50 [3]: 10 nM
Activity (MCF7 [4]): inactive
